Shown are actives, neighbours in structure and some others; about 2.9% of the full set was active somewhere.
SENP8 block-1 – inhibitors of human SENP8 protease | Q96LD8 | recombinant SENP8, Nedd8 substrate fluorescence | inhibition, % at 20 µM | 360,000 tested, 0.64% active | AID 602440; in the data active means inhibition mostly above about 40%, no sharp cut-off; inactive means mostly below about 27%
Target sequence (Q96LD8 whole entry, looked up): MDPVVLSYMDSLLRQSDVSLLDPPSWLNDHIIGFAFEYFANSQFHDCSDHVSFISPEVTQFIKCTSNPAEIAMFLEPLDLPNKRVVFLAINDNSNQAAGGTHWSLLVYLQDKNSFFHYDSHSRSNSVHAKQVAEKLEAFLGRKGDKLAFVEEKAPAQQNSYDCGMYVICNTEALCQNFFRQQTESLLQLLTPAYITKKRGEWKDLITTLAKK
SENP7 block – inhibitors of human SENP7 protease. recombinant SENP7, Z-RLRGG-aminoluciferin luminescence, 40 min. inhibition, % at 5 µM. 330,000 tested, 1.5% active. Q9BQF6;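 active means inhibition above about 50% at the single test dose, limit read from the data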;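 further: plate controls were DMSO with enzyme for no effect and no enzyme buffer wells for full effect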
SENP8 block-2 – blocks the human protease SENP8; Q96LD8; purified SENP8, Z-RLRGG-aminoluciferin cleavage, luminescence; inhibition, % at 10 µM; 330,000 tested, 1.2% active; in the data active means inhibition above about 50%
HSP90 inh – inhibitors of HSP90 luciferase refolding in rabbit reticulocyte lysate | 290,000 tested, 0.91% active | AID 1789 | luciferase refolding luminescence, 3 h | inhibition, % at 5.6 µM;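 active means inhibition above the screen-wide mean plus 3 SD, computed separately per campaign, cut at about 16% in these data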;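 further: 0% = DMSO wells and 100% = 60 µM geldanamycin wells; inhibitors lower the luminescence because luciferase stays unfolded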
SENP1 inh – blocks the human SENP1 SUMO protease catalytic domain; Q9P0U3; 360,000 tested, 0.21% active; inhibition, % at 10 µM; recombinant SENP1 catalytic domain, CyPet-SUMO1-YPet FRET cleavage; AID 624204;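 active means inhibition at least 30% at 10 µM, raw YFP signal under a set limit, fluorescence ratio 0.5 to 1.5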;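 further: 0% = enzyme with DMSO and 100% = no enzyme wells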
Target sequence (Q9P0U3 419-644 limits assumed): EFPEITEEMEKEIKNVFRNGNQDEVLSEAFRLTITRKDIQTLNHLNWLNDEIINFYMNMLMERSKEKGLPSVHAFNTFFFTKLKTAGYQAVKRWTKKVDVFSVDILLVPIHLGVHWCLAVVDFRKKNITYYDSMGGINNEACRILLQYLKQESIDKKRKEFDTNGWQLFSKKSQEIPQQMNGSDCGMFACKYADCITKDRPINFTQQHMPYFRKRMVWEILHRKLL
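Compound: 10 µM single point, 0.5% DMSO; Test system: hSENP1 catalytic domain, recombinant; Timing: 50 min reaction at room temperature; Technique: FRET, CFP and YFP emission; Control set: no-enzyme wells low, DMSO-plus-enzyme wells high control.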
SENP6 block – blocks the human protease SENP6 | Q9GZR1 | Recombinant SENP6 catalytic domain, aminoluciferin luminescence | inhibition, % at 10 µM | 330,000 tested, 1.8% active | AID 2599;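 active means inhibition above about 50% at the single tested dose, limit read from the data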;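 further: plate controls were DMSO wells with enzyme for no effect and DMSO wells lacking enzyme for full effect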
HSP90 inh confirm – HSP90 inhibition, confirmation assay; shares compounds with HSP90 inh; rabbit reticulocyte lysate, luciferase refolding luminescence, 3 h; inhibition, % at 5.9 µM; 2,300 tested, 64% active; AID 1846; in the data active means inhibition above about 18%;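 further: 0% = vehicle wells and 100% = reference inhibitor wells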
FLuc counter – counter-screen for HSP90 inhibitors: inhibitors of firefly luciferase. AID 1847. purified native firefly luciferase, luminescence. 2,300 tested, 48% active. inhibition, % at 5.9 µM. shares compounds with HSP90 inh;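 active means inhibition above the mean inhibition of all tested sample wells plus 3 SD, cut at about 10% in these data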;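 further: 0% = DMSO with luciferase and 100% = wells lacking luciferase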
* hit, by the source's call; . = no result shown.

SMILES	SENP8 block-1	SENP7 block	SENP8 block-2	HSP90 inh	SENP1 inh	SENP6 block	HSP90 inh confirm	FLuc counter
COc1ccc2nc(/C=N/NC(=O)[C@@H]3CCCN3C(=O)OC(C)(C)C)ccc2c1	-434.3	-7.2	-1.2	40.6*	1.6	-3.5	25.7*	-1.3
COc1ccccc1N1CCN(C(=S)Nc2cccc(C)c2)CC1	2.8	1.8	3.6	27.1*	2.2	-14.6	29.5*	1.2
CCN(C(=O)c1ccco1)c1nnc(-c2cccnc2)s1	-6.4	0.1	-2.7	-3.0	-0.7	8.5	.	.
O=C(NNC(=O)c1cc2cc(Br)ccc2oc1=O)c1ccc(O)cc1	16.0	5.2	-5.2	-3.4	13.3	-10.6	.	.
CC(C)CN(C(=O)COc1ccc([N+](=O)[O-])cc1)c1c(N)n(CC(C)C)c(=O)[nH]c1=O	8.2	-10.7	-11.4	.	1.7	-3.2	.	.
O=C(Cc1ccccc1)Nc1nc2ccccc2s1	-1.5	-1.0	-12.7	-1.3	-4.8	4.8	.	.
COC1=C(Nc2ccc(C)cc2)C(=O)c2ccccc2C1=O	-50.9	11.9	4.6	0.7	3.3	30.1	.	.
O=C(Nc1ccc(N2CCCC(O)C2)cc1)c1snc2c(=O)[nH]cnc12 (centres undefined)	5.5	-4.3	-1.2	18.6*	1.0	-9.2	15.1	-3.9
S=C(N/N=C1\CCc2ccccc21)NC1CCCCC1	0.8	-3.3	-6.1	25.7*	2.6	-15.7	34.0*	0.1
Cc1ncc(C[n+]2csc(CCOC(=O)C34CC5CC(CC(C5)C3)C4)c2C)c(N)n1	-4.7	-0.8	1.3	50.1*	0.5	-4.0	1.0	-4.5
COc1ccc(NC(=S)NNC(=O)Cn2nc([N+](=O)[O-])cc2C)cc1	8.1	5.6	-8.9	40.7*	2.2	-18.0	4.4	1.0
Cc1ccc(OCC(=O)NC(=S)Nc2ccccn2)c(Br)c1	10.2	-36.0	45.7	72.5*	-1.3	42.8	80.4*	79.4*
Cn1c(-c2ccccc2)cnc1SCC(=O)N1CCCCC1	12.9	-1.3	-2.3	33.3*	2.0	-13.9	63.7*	55.6*
CCOC(=O)c1c(C)oc2c1c(C=NCC1CCCO1)c(O)c1ccccc12 (centres undefined)	18.8	.	.	18.7*	-23.8	.	1.7	-11.1
Cc1cc(C)c(C(=O)COC(=O)c2ccc(NC(=O)CC#N)cc2)cc1C	-38.0	4.8	-0.4	3.1	-42.7	-4.6	.	.
CC(=O)OCC(=O)C12OC(C)(C)OC1CC1C3CC=C4CC(O)CCC4(C)C3CCC12C (centres undefined)	22.8	.	.	.	1.6	.	.	.
CN(C)c1ccc(-c2nc3ccccn3c2/N=C/c2ccc(Br)cc2)cc1	-404.0	13.3	10.9	17.6*	-48.0	31.2	35.1*	19.3*
O=S(N1CCCCC1)C12CC3CC(CC(C3)C1)C2 (centres undefined)	13.7	-6.1	7.4	40.0*	1.1	7.7	-2.9	-6.5
C[C@H]1CN([C@@H](C)CO)C(=O)CCCn2nncc2CO[C@@H]1CN(C)S(=O)(=O)c1ccc(-n2cccn2)cc1	7.9	.	.	.	-0.4	.	.	.
O=C(Cc1cccs1)N=Nc1c(O)[nH]c2ccc(Br)cc12	20.7	5.8	5.1	0.4	2.3	-29.6	.	.
Cc1ccccc1NC(=O)c1ccc2c(c1)OCCO2	23.0	0.3	-2.6	2.4	-1.3	21.8	.	.
Cc1ccc(C)c(Cn2nnc3c(=O)[nH]c(C4CCN(S(=O)(=O)c5ccc(S(=O)(=O)N(C)C)cc5)CC4)nc32)c1	13.9	6.9	2.7	22.1*	1.4	-5.6	19.3*	-1.8
CCOc1ccc(N(CC(=O)N2CCCCCC2)S(=O)(=O)c2ccc(F)cc2)cc1	3.4	-11.7	-14.3	35.0*	-0.8	-22.1	-4.5	-7.2
COc1ccc2[nH]c(O)c(N=NC(=O)Cc3cccs3)c2c1	33.9	-11.3	-5.8	22.6*	3.4	-11.7	-9.2	-16.5
O=C(CN1CCN(C(=O)C2CCN(C(=O)/C=C/c3ccccc3)CC2)CC1)Nc1ccccc1Cl	3.6	-9.0	-12.3	.	0.0	-6.8	.	.
O=C(Nc1cc2ccccc2oc1=O)c1ccccc1	-36.2	98.1*	93.9*	25.4*	1.3	-8.6	85.8*	73.8*

Screening data as filed in PubChem.
